“Also recorded” adds a separate entry of the source. Where two headings read alike, the source gives them in different places.
Key:
[1] = Cytotoxicity assay, microtetrazolium test; type: cell-based; settings: dog, MDCK cells
How it was run: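 MDCK cells were exposed for 48 h at 36°C in 5% CO2 to threefold serial dilutions of test compound in MEM, in triplicate. After two PBS washes, cells were incubated for 1 h with MTT ([…] in PBS). The formazan was dissolved in DMSO and OD was read at 535 nm. OD was plotted against concentration to calculate CC50.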

[2] = test system: influenza A virus A/Puerto Rico/8/34 (H1N1) (PR8 (H1N1)); test: microbe, parasite or virus in culture; type: cell-based; settings: for IC50: Influenza A virus, H1N1|PR8, MDCK, read-out: IC50 (50% virus-inhibiting concentration)
[3] = test system: influenza A virus A/California/07/09 (H1N1)pdm09 (Cal (H1N1)pdm09); test: microbe, parasite or virus in culture; type: cell-based; settings: for IC50: read-out: IC50 (50% inhibitory concentration)
[4] = test system: influenza A virus A/Aichi/2/68 (H3N2) (Aichi (H3N2)); test: microbe, parasite or virus in culture; type: cell-based; settings: for IC50: read-out: IC50 (50% inhibitory concentration)
[5] = test system: influenza A viruses (H1, H1pdm09, and H3 subtypes); test: microbe, parasite or virus in culture; type: cell-based; settings: read-out: IC50 value (depending on the virus)
[6] = test system: influenza A virus PR8 (H1N1); type: cell-based
[7] = target: receptor-binding activity of viral HA of influenza A virus PR8 (H1N1) (Influenza A virus, UniProt P03452); type: biochemical
Chain of receptor-binding activity of viral HA of influenza A virus PR8 (H1N1) (P03452 18-343 limits assumed): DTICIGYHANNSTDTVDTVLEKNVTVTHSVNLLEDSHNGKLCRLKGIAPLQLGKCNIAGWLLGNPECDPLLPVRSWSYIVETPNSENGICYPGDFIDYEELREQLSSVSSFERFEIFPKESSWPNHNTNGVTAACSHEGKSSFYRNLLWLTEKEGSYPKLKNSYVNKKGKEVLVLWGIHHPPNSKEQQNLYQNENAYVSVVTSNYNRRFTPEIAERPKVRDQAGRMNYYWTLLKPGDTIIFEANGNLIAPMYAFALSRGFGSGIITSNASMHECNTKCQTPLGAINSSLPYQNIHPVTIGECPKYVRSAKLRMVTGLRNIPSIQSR
Chain of receptor-binding activity of viral HA of influenza A virus PR8 (H1N1) (P03452 344-565 limits assumed): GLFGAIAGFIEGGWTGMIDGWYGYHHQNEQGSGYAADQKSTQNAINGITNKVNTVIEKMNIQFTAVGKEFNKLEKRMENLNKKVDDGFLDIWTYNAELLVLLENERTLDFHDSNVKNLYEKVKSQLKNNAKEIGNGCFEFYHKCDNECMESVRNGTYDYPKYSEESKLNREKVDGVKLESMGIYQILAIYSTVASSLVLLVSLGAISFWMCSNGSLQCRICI

Row | Compound | CC50 at 48 h [1] [µM] | SI (selectivity index, CC50/IC50) [2] | IC50 [2] [µM] | also measured
1 | CC1(C)[C@H]2CC[C@]1(C)[C@H](OC(=O)C[N+](C)(C)C)C2.[I-] [10a, N,N,N-Trimethyl-2-oxo-2-((1S,2R,4S)-1,7,7-trimethylbicyclo[2.2.1]heptan-2-yloxy)ethanaminium iodide] | 1310 ± 126 | 546 | 2.4 ± 0.4 | SI (selectivity index, CC50/IC50) [3]: 78; IC50 ([3]; Influenza A virus, H1N1, MDCK): 16.9 µM; IC50 [3]: 16.8 ± 3.1 µM; SI (selectivity index, CC50/IC50) [4]: 142; IC50 [4]: 9.2 ± 1.3 µM; IC50 [5]: 2.4 to 16.8 µM; Infectious activity of the virus when compound is added late [6]: not statistically different from the control values; Time of addition at which the compound is most effective [6]: most effective when added at the early stages of the viral life cycle; also recorded: most effective when added within 0–2 hours after infection; Effect on hemagglutination titer of the virus [7]: did not change this value
2 | CC1(C)[C@H]2CC[C@]1(C)[C@H](OC(=O)CCC[N+](C)(C)C)C2 [10c, N,N,N-Trimethyl-4-oxo-4-((1S,2R,4S)-1,7,7-trimethylbicyclo[2.2.1]heptan-2-yloxy)butan-1-aminium iodide] | 264 ± 15 | – | > 117 | –
3 | CC[N+](C)(CC)CC(=O)O[C@H]1C[C@@H]2CC[C@@]1(C)C2(C)C.[I-] [11a, N,N-Diethyl-N-methyl-2-oxo-2-((1S,2S,4S)-1,7,7-trimethylbicyclo[2.2.1]heptan-2-yloxy)ethanaminium iodide] | 850 ± 38 | 3 | 316 ± 40 | –
4 | CC[N+](C)(CC)CCC(=O)O[C@H]1C[C@@H]2CC[C@@]1(C)C2(C)C [11b, N,N-Diethyl-N-methyl-3-oxo-3-((1S,2S,4S)-1,7,7-trimethylbicyclo[2.2.1]heptan-2-yloxy)propan-1-aminium iodide] | 69 ± 6 | – | > 37 | –
5 | NC12CC3CC(CC(C3)C1)C2 [Amantadine, reference compound] | 284 ± 21 | 4 | 64.2 ± 4.7 | –
6 | CC(N)C1C[C@@H]2CC[C@H]1C2 (stereo partly drawn) [Deitiforine, reference compound] | 1270 ± 81 | – | – | –
7 | NC(=O)c1ncn([C@@H]2O[C@H](CO)[C@@H](O)[C@H]2O)n1 [Ribavirin, reference compound] | > 2000 | >81 | 24.6 | SI (selectivity index, CC50/IC50) [3]: 61; IC50 ([3]; Influenza A virus, H1N1, MDCK): 35 ± 4.6 µM; SI (selectivity index, CC50/IC50) [4]: 52; IC50 ([4]; Influenza A virus, H3N2, MDCK): 41 ± 3.9 µM
8 | CC(N)C12CC3CC(CC(C3)C1)C2 (stereo not drawn) [Rimantadine, reference compound] | 335 ± 27 | 5 | 67 ± 4.9 | –
9 | CC1(C)[C@@H]2CC[C@@]1(C)/C(=N/CC[N+](C)(C)C)C2.[I-] [compound 6, N,N,N-Trimethyl-2-((E)-((1R,4R)-1,7,7-trimethylbicyclo[2.2.1]heptan-2-ylidene)amino)ethanaminium iodide] | > 2100 | > 18 | 115 ± 10 | –
10 | CC1(C)[C@@H]2CC[C@@]1(C)/C(=N/CCC[N+](C)(C)C)C2.[I-] [compound 7, N,N,N-Trimethyl-3-((E)-((1R,4R)-1,7,7-trimethylbicyclo[2.2.1]heptan-2-ylidene)amino)propan-1-aminium iodide] | > 1990 | > 14 | 144 ± 12 | –
